{"source": "BindingDB's records for doi:10.1021/jm0500119", "about": "(Cnrs-University of Lille 2 Umr 8525, 2005)", "target": "Peptidyl-prolyl cis-trans isomerase NIMA-interacting 1 (Homo sapiens, UniProt Q13526)", "sequence (Q13526 whole entry, the tested form may be a part)": "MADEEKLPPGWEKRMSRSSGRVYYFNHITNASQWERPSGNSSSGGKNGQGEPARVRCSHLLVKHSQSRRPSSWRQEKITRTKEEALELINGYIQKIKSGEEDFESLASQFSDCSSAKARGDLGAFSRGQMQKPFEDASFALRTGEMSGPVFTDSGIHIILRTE", "test": "Dissociation constant for human peptidyl-prolyl cis-trans isomerase NIMA-interacting 1", "how_it_was_run": "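15N-labeled Pin1 WW domain (His6-tagged, expressed in E. coli BL21(DE3)) in 25 mM deuterated Tris-HCl pH 6.8, 50 mM NaCl, 5 mM DTT, 2.5 mM EDTA, 10% D2O; 600 MHz 1H-15N HSQC at 293 K. 50 μM protein titrated with ligand 0.025–1 mM final; chemical shift perturbations fitted to a single-site equation for KD.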"}
{"smiles": "NC(=O)[C@@H]1CCCN1C(=O)CCNc1c(O)c(=O)c1=O", "note": "[1-[(S)-3-(2-Hydroxy-3,4-dioxo-cyclobut-1-enylamino)-propionyl]-pyrrolidine-2-carboxylic acid amide]", "values": [{"measurement": "Kd", "value": "> 2", "unit": "mM"}]}
